Experimental data taken from ChEMBL document CHEMBL4342435, “Synthesis of novel 4-Boc-piperidone chalcones and evaluation of their cytotoxic activity against highly-metastatic cancer cells” (Bioorg Med Chem Lett, 2020).
Values after ≈ are worked out from the molar mass of the structure shown. Active and inactive are the calls of the source. No cut-off for these calls is given here.

Assays:
[1] = tested on: PC-3; experiment: Growth inhibition of human PC3 cells incubated for 48 hrs by MTS assay; format: functional; conditions: PC-3, 48 h
Procedure, shortened: (§1)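 MTS viability on PC3 and 22RV1 prostate cancer cells after 48h incubation. […] DMSO control. Triplicates (N=3). One-way ANOVA with Dunnett's test, mean ± SEM, P<0.05.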

[2] = tested on: CWR22R; experiment: Growth inhibition of human 22Rv1 cells incubated for 48 hrs by MTS assay; format: functional; conditions: 22Rv1, 48 h; procedure, shortened: as §1
[3] = tested on: CWR22R; experiment: Antiproliferative activity human 22Rv1 cells assessed as reduction in Ki67 protein level at GI50 incubated for 48 hrs by DAPI staining based immunofluorescence assay; format: functional, cell-based
[4] = tested on: PC-3; experiment: Antiproliferative activity human PC3 cells assessed as reduction in Ki67 protein level at GI50 incubated for 48 hrs by DAPI staining based immunofluorescence assay; format: functional, cell-based
[5] = tested on: COLO 205; experiment: Growth inhibition of human COLO205 cells incubated for 72 hrs by CellTiter-Glo luminescent cell viability; format: functional; conditions: COLO 205, 72 h
[6] = Selectivity index, ratio of GI50 for human CCD-18Co cells to GI50 for human LoVo cells
[7] = Selectivity index, ratio of GI50 for human CCD-18Co cells to GI50 for human COLO205 cells
[8] = tested on: LoVo; experiment: Growth inhibition of human LoVo cells incubated for 72 hrs by CellTiter-Glo luminescent cell viability; format: functional
[9] = Cytotoxicity against human CCD-18Co cells assessed as reduction in cell viability incubated for 72 hrs by CellTiter-Glo luminescent cell viability; format: cell-based
[10] = Inhibition of TNFalpha-induced NFkappaB activation in human HEK293 cells preincubated for 16 hrs followed by TNFalpha addition and measured after 6 hrs by luminescence based assay; format: cell-based
[11] = tested on: COLO 205; experiment: Induction of apoptosis in human COLO205 cells assessed as activation of caspases 7 at GI50 by fluorescent inhibitor probe FAM-DEVD-FMK staining based fluorescence assay (reference value: 15.3%); format: functional; parameters: scale not given: the % may be the effect or the level left
Procedure, shortened: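 COLO-205 cells treated at the concentrations listed in the GI50 table. Active caspases 3 and 7 labelled with the fluorescent inhibitor probe FAM-DEVD-FMK and read by flow cytometry. Untreated negative control, camptothecin positive control. Triplicate (N=3), P<0.05 versus vehicle.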

[12] = tested on: COLO 205; experiment: Induction of apoptosis in human COLO205 cells at GI50 incubated for 24 hrs by Annexin V-FITC/Hoechst/propidium iodide staining based cell counting method (reference value: 10.7%); format: functional

Compound	GI50 [1] [µg/mL]	GI50 [2] [µg/mL]	Activity [3]	Activity [4]	GI50 [5] [µg/mL]	RatioGI50 [6]	RatioGI50 [7]	GI50 [8] [µg/mL]	GI50 at 72 h [9] [µg/mL]	IC50 [10] [µg/mL]	Activity [11] [%]	Activity [12] [%]
CC(=O)O[C@@]12CO[C@@H]1C[C@H](O)[C@@]1(C)C(=O)[C@H](O)C3=C(C)[C@@H](OC(=O)[C@H](O)[C@@H](NC(=O)OC(C)(C)C)c4ccccc4)C[C@@](O)([C@@H](OC(=O)c4ccccc4)[C@H]21)C3(C)C [DOCETAXEL ANHYDROUS]	0.009 (≈ 0.0111 µM)	0.006 (≈ 0.00743 µM)	Active	Active								
CC(C)(C)OC(=O)N1C/C(=C\c2ccc(O)cc2)C(=O)/C(=C/c2ccc(O)cc2)C1	22.9 (≈ 56.2 µM)	17.1 (≈ 42 µM)	Active	Active	20.9 (≈ 51.3 µM)	1.8	0.3	3.5 (≈ 8.59 µM)	6.4 (≈ 15.7 µM)			
CC(C)(C)OC(=O)N1C/C(=C\c2ccccc2C(F)(F)F)C(=O)/C(=C/c2ccccc2C(F)(F)F)C1					4.5 (≈ 8.8 µM)	1.7	1.7	4.6 (≈ 8.99 µM)	7.6 (≈ 14.9 µM)	27.2 (≈ 53.2 µM)	31.5	35
CC[C@@]1(O)C(=O)OCc2c1cc1n(c2=O)Cc2cc3ccccc3nc2-1 [CAMPTOTHECIN]											59.3	37.3
CC(C)(C)OC(=O)N1C/C(=C\c2cccc(O)c2)C(=O)/C(=C/c2cccc(O)c2)C1					11.7 (≈ 28.7 µM)	1.6	0.5	4.1 (≈ 10.1 µM)	6.4 (≈ 15.7 µM)			
COc1cc(/C=C2\CN(C(=O)OC(C)(C)C)C/C(=C\c3ccc(O)c(OC)c3)C2=O)ccc1O					27.4 (≈ 58.6 µM)	1.9	0.7	9.6 (≈ 20.5 µM)	18.3 (≈ 39.1 µM)			
COc1cc(/C=C/C(=O)CC(=O)/C=C/c2ccc(O)c(OC)c2)ccc1O [CURCUMIN]	13.8 (≈ 37.5 µM)	14.3 (≈ 38.8 µM)	Active	Active	12.7 (≈ 34.5 µM)			4.3 (≈ 11.7 µM)	7.2 (≈ 19.5 µM)	7.7 (≈ 20.9 µM)		
COc1ccc(/C=C2\CN(C(=O)OC(C)(C)C)C/C(=C\c3ccc(OC)cc3OC)C2=O)c(OC)c1					0.84 (≈ 1.7 µM)		1.4	2 (≈ 4.04 µM)	1.2 (≈ 2.42 µM)		35.7	62
COc1cc(/C=C/C(=O)/C=C/c2ccc(O)c(OC)c2)ccc1O	24.8 (≈ 76 µM)	22.7 (≈ 69.6 µM)	Active		19.4 (≈ 59.4 µM)	1.5	0.8	10 (≈ 30.6 µM)	15.1 (≈ 46.3 µM)			
CC(C)(C)OC(=O)N1C/C(=C\c2ccccc2)C(=O)/C(=C/c2ccccc2)C1					34.7 (≈ 92.4 µM)	2	0.4	6.1 (≈ 16.2 µM)	12.4 (≈ 33 µM)			
